In PubChem BioAssay:
Active and inactive are the calls of the source.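 The calls were made as follows, unless noted: active = Her2 level under about 52% in both replicate screens, with viability over 70% of control (limit read from the data); inconclusive = Her2 under the limit in one screen only, or viability under 70%; inactive = Her2 level above the set limit.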

Tests used:
[1] = target: Pantothenate synthetase (Mycobacterium tuberculosis (strain ATCC 25618 / H37Rv)) (UniProt P9WIL5); test: Recombinant Mtb pantothenate synthetase (PanC) inhibitors, coupled enzyme, confirmatory (AID 375; call rule not given here;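 also: 0% = full reaction with vehicle and 100% = no enzyme background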); conditions: coupled enzyme assay; at 10 µM, stronger effect = higher value
[2] = reducers of endogenous Her2 protein level, primary screen, SKBR3 breast tumor cells, AlphaScreen, ATP viability (AID 461); conditions: 18-24 h, measured here: SKBR3 viability, ATP luminescence, at 10 µM;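 as to Her2 level: lower value means less Her2 protein in the cells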;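 as to viability: percent of carrier control wells set as 100% viability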
[3] = target: Receptor tyrosine-protein kinase erbB-2 (Homo sapiens) (UniProt P04626); test: as above; conditions: 18-24 h, at 10 µM, stronger effect = lower value
[4] = SK-BR-3 cell growth inhibitors, pilot screen, 24 h, human (AID 572;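 active = viability at or below 10% of carrier control in both of two separate runs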;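 also: compound exposure lasted between 18 and 24 h rather than exactly 24 h; 100% = carrier-treated control wells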); conditions: SK-BR-3 viability, CellTiter-Glo luminescence, at 10 µM, stronger effect = lower value
[5] = HUVEC growth inhibition – cell-based, human, primary screen (AID 575;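 active = viability at or below 30% in both replicate assays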;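 also: 100% = median of untreated cell wells with 0.1% DMSO on each plate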); conditions: HUVEC proliferation, CellTiter-Glo luminescence, 72 h; at 10 µM; stronger effect = lower value
Summary of the method: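 Test system: primary human umbilical vein endothelial cells; medium: endothelial basal medium with 2% FBS plus growth supplements; dosing: 10 µM compound only; times: 72 h treatment at 37 °C; signal: CTG luminescence; read-out: % viability relative to median vehicle-well signal on each plate; control set: vehicle and MePR control wells; plate: 384-well, collagen-coated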

[6] = growth inhibitors of H69AR lung tumor, primary screen, human, duplicate replicates (AID 580;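 active = viability at or under a set limit in both replicates, limit being median viability minus 3 SD, cut at about 48% in these data, passing the limit was not always enough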;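 also: 100% = mean luminescence of untreated wells and 0% = no signal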); conditions: H69AR lung tumor cells viability, ATP luminescence, 72 h; at 10 µM; stronger effect = lower value
[7] = reversal of MRP1-mediated doxorubicin resistance, pilot screen, H69AR cells, doxorubicin co-treatment (AID 601;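 active = viability loss from added drug above about 55%, and viability with drug at most 40%, in both replicates, limit read from the data, passing the limit was not always enough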); conditions: CellTiter-Glo, 72 h, at 10 µM; for differential viability (reversal): stronger effect = higher value
[8] = 384-well plate pilot, post-Golgi transport modulator project, inhibition of yeast transport mutant growth (AID 636; in the data active = inhibition above about 31%); conditions: absorbance 615 nm, about 18 h, stronger effect = higher value
[9] = growth suppression of yeast trafficking mutant, preliminary HTS, modulators of trafficking downstream of Golgi apparatus project, 1536-format plate, OD 615 nm (AID 637; in the data active = inhibition above about 30%); conditions: yeast transport mutant growth, absorbance 615 nm, 18 h; stronger effect = higher value
[10] = H69AR cells + 2 uM doxorubicin, measured here: viability with 2 uM doxorubicin, stronger effect = lower value
[11] = H69AR cells, compound alone cytotoxicity

Chain of Pantothenate synthetase (Mycobacterium tuberculosis (strain ATCC 25618 / H37Rv)) (P9WIL5 whole entry, looked up): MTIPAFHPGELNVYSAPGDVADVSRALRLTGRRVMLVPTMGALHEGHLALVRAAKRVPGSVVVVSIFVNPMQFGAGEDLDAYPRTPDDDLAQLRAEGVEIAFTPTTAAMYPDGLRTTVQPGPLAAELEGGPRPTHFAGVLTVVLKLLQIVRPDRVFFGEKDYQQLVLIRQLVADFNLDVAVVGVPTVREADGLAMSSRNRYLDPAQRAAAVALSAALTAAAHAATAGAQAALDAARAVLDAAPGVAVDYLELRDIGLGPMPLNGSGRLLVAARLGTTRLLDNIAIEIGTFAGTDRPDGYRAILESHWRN
Chain of Receptor tyrosine-protein kinase erbB-2 (Homo sapiens) (P04626 whole entry, looked up): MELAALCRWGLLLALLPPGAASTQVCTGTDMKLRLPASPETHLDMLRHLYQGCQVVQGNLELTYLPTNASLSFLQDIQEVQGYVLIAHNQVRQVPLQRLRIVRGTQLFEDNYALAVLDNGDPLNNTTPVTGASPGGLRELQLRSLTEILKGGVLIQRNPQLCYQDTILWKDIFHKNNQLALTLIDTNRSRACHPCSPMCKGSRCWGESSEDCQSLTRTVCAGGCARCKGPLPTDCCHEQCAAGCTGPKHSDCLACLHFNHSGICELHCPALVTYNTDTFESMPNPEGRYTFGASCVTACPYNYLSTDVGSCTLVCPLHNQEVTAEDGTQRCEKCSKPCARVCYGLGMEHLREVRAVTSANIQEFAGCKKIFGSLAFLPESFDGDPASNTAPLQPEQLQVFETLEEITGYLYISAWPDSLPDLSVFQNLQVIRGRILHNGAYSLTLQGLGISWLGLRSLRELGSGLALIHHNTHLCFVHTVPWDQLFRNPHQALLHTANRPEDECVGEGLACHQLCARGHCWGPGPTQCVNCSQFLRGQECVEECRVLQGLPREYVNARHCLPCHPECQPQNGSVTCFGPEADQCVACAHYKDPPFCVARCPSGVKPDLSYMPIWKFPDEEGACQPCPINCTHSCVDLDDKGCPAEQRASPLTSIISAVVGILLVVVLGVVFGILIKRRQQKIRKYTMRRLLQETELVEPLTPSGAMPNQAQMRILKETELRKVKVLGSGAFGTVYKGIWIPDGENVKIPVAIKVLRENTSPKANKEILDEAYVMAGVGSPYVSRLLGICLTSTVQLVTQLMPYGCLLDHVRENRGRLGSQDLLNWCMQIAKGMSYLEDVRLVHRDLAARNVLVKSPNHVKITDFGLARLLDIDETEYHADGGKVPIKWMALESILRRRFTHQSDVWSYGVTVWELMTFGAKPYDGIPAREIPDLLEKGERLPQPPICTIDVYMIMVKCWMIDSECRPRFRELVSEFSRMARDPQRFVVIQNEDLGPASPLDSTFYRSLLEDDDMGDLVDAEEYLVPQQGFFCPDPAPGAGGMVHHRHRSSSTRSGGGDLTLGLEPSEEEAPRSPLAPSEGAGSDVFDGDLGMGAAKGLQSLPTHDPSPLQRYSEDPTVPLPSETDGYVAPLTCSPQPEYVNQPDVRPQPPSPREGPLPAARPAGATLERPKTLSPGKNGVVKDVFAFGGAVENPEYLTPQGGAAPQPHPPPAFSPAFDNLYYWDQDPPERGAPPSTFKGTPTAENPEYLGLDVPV

Row | Compound | inhibition [1] | viability [2] [%] | Her2 level [3] | viability [4] | viability [5] | viability [6] | differential viability (reversal) ([7]; H69AR cells + 2 uM doxorubicin) | viability [7, 10] [%] | viability [7, 11] [%] | inhibition [8] | inhibition [9]
1 | Cn1c(=O)cc(OCC(=O)N2CCN(C3CCCCC3)CC2)c2ccccc21 | 0% (inactive) | 87 | 88% (inactive) | 87% (inactive) | 82% (inactive) | 85.2% (inactive) | 3.09% (inactive) | 82.1 | 85.2 | -1.47% (inactive) | -1.15% (inactive)
2 | Cc1oc2ccc(OC(=O)N(C)C)cc2c1C(=O)OC(C)C | 0% (inactive) | 96 | 87.5% (inactive) | 96% (inactive) | 92.4% (inactive) | 107% (inactive) | 11.3% (inactive) | 95.8 | 107 | -3.24% (inactive) | 10.2% (inactive)
3 | CCOc1ccc(-n2c(O)c(C=NCCN3CCNCC3)c(=O)[nH]c2=O)cc1 | 3% (inactive) | 102 | 77.5% (inactive) | 102% (inactive) | 100% (inactive) | 89% (inactive) | -4.71% (inactive) | 93.8 | 89 | -1.58% (inactive) | -3.71% (inactive)
4 | COc1cc(/C=N/n2cnnc2)ccc1OC(=O)N(C)C | 6% (inactive) | 97 | 96.5% (inactive) | 97% (inactive) | 99.5% (inactive) | 102% (inactive) | 9.57% (inactive) | 92.7 | 102 | -4.21% (inactive) | -2.06% (inactive)
5 | COc1ccccc1N1CCN(Cc2c(F)cccc2F)CC1 | 1% (inactive) | 89 | 88.5% (inactive) | 89% (inactive) | 107% (inactive) | 94.2% (inactive) | -2.56% (inactive) | 96.8 | 94.2 | -1.69% (inactive) | 0.98% (inactive)
